Many of the other results were omitted from the sample, so hits are more common in it than they were.
INS promoter act = TRM-6 insulin promoter activation | activation, % at 2 µM | hit rate 0.81% among 130,000 | AID 1296 | TRM-6 cells, insulin promoter eGFP reporter, imaging; plate-scaled: unstimulated 0, stimulated control 100;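 active = activation at 2 µM above a set limit, confirmed on inspection of the cell images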;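 note: share of cells whose green reporter signal exceeds an intensity cutoff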
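Material: Human fetal islet-derived TRM-6 cells with tamoxifen-inducible insulin promoter–eGFP reporter | Medium: Low-glucose (5.5 mM) medium with tamoxifen | Probe or stimulus: Tamoxifen inducer, 0.75 µM, in seeding medium | Schedule: Tamoxifen pre-incubation 15 h overnight, then compound exposure 48 h at 37 °C | Detection: High-content imaging of fixed cells with Hoechst nuclear stain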
Hits are given with their value; n = inactive.

SMILES	INS promoter act
COc1ccc(C(=O)NC(CC(=O)O)c2cc([N+](=O)[O-])ccc2Cl)c(SC)c1 (stereo unspecified)	n
CCN1C(=O)CC(C(=O)OC)=C1C	n
O=C1NC(NS(=O)(=O)c2ccc(Cl)cc2)(C(F)(F)F)C(=O)N1Cc1cccnc1 (stereo unspecified)	n
CCn1nc(C(=O)Nc2nc3ccccc3[nH]2)c2ccccc2c1=O	n
Cc1c(C(=O)O)sc2nc3n(c(=O)c12)CCC3	n
O=C(Cc1ccc(Br)cc1)Nc1ccccc1Cl	n
c1ccc(Cn2ccc(-c3cnc(-c4ccccc4)s3)n2)cc1	n
O=C(/C=C/c1ccco1)NC(=S)Nc1cc(C(F)(F)F)ccc1N1CCOCC1	211
CC(C(=O)NC1=NCCS1)N1C(=O)C2CC=CCC2C1=O (stereo unspecified)	121
Cn1c(SCC(=O)N2CCCC2=O)nnc1-c1ccccc1F	n
CCc1nc(N)c(C#N)c(-c2cccc3ccccc23)c1C	n
Cc1ccc(C(C(=O)NC2CCCC2)N(C(=O)Cc2cccs2)c2ccc(C)c(C)c2)o1 (stereo unspecified)	n
Cc1onc(-c2ccccc2Cl)c1C(=O)Nc1cccc2nsnc12	n
Cc1cc(N=Nc2ccccc2)c(NCC(O)C(O)C(O)CO)cc1C (stereo unspecified)	n
O=C(Nc1ccncc1)C1(c2ccccc2)CCCC1	n
O=C(CN1CCCCC1)NCCNc1ccc(C(F)(F)F)cc1[N+](=O)[O-]	n
CCOc1ccccc1NC(=S)NNS(=O)(=O)c1c(C)cc(C)cc1C	n
COc1ccc(C/C(N)=N/OC(C)=O)cc1OC	n
CCn1c(=O)n(CC)c2cc(S(N)(=O)=O)c(C)cc21	525
CC(=S)c1c(C)cc2cc(C)ccn12	n
COC(=O)c1ccc(Oc2nc(Nc3ccccc3)nc(N(C)C)n2)cc1	585
Cc1cc(NC(=O)/C=C/c2cccc(Cl)c2)n(-c2nc3ccccc3[nH]2)n1	300.0
COc1ccc(C(=O)Oc2cccc(/C=N/NC(N)=S)c2)cc1	n
CCOc1ccc(-n2c(C)nnc2SCC(=O)N(CC)CC)cc1	n
O=C(Nc1nnc(SCc2ccc(F)cc2)s1)C1CC(=O)N(Cc2ccccc2)C1 (stereo unspecified)	n
SMILES	INS promoter act
CCOc1cc(CNCC2CCCN2CC)cc(Cl)c1OC (stereo unspecified)	345
COc1cc(S(=O)(=O)N2CCN(C(=O)c3ccccc3)CC2)c(OC)cc1Br	n
CCS(=O)(=O)N1CCN=C1SCc1cccnc1	n
CC1=CC(C)(C)N(C(=O)CSc2nncn2C)c2ccccc21	631
Cc1cc(C)c(NC(=O)C2CCCN2C(=O)NC2CCCCC2)c(C)c1 (stereo unspecified)	n
CCCS(=O)(=O)N1CCN=C1SCc1ccc(C)cc1	n
O=C(O)CC(c1ccccc1)c1ccccc1	n
CC(NC(=O)C(=O)N/N=C/c1ccccc1)c1ccccc1 (stereo unspecified)	n
Cc1c(-c2ccc(F)cc2)[n+](=O)c2c(n1[O-])CCCCC2	n
CCN1CCN(S(=O)(=O)c2cc(C)c(OC)cc2C)CC1	n
CCN1C(=O)C(=O)N(CC(=O)Nc2ccccc2Oc2ccccc2)C1=O	n
Cc1csc(SCC(=O)c2c(N)n(C)c(=O)n(C)c2=O)n1	n
CCOC(=O)c1c(NC(=O)CN2CCOCC2)sc2c1CCCC2=O	n
Cc1cc(C)cc(OCC(=O)NC2=NCCS2)c1	n
CCN1CCCC1CNS(=O)(=O)c1ccc(C(=O)Nc2ccccc2)cc1 (stereo unspecified)	500.0
OCCN1CCN(c2cc(-c3ccccc3)c3ccccc3n2)CC1	n
COc1cc(/C=C(\C#N)c2nc3ccccc3s2)ccc1OCC(=O)Nc1ccccc1	n
O=C(OC(C(=O)NCc1ccc2c(c1)OCO2)c1ccncc1)c1ccc(Cl)nc1 (stereo unspecified)	n
CCOC(=O)c1cccc(NC(=O)c2ccc(N(C)C)cc2)c1	n
C=CCc1cccc(CNc2nc3ccccc3n2CCN2CCOCC2)c1O	n
COc1ccc(CCn2nnnc2C(C(C)C)N2CCN(c3ncccn3)CC2)cc1OC (stereo unspecified)	170
Cc1onc(-c2ccccc2Cl)c1C(=O)Nc1ccc(N2CCOCC2)cc1	n
COc1ccc(Br)cc1C(=O)Nc1ccc(C(=O)O)cc1	341
CC1CCCC(n2c(=S)[nH]c3ccccc3c2=O)C1C (stereo unspecified)	n
CCOc1ccc(-n2c(Cc3cc(=O)[nH]c(=O)[nH]3)nnc2SCC(=O)Nc2nnc(C)s2)cc1	n
COc1ccccc1N1CCN(CC(=O)Nc2ccc(-n3cnnn3)cc2)CC1	n
COCCNC(=O)C(OC(=O)CC1Sc2ccccc2NC1=O)c1ccccc1 (stereo unspecified)	414
